Results of several laboratories.
Lines come from different studies, so protocols differ.
KIT autoinhibited: Mast/stem cell growth factor receptor Kit, autoinhibited (KIT, Homo sapiens, UniProt P10721)
KIT D816H: Mast/stem cell growth factor receptor Kit (KIT, Homo sapiens, UniProt P10721, D816H)
KIT L576P: Mast/stem cell growth factor receptor Kit (KIT, Homo sapiens, UniProt P10721, L576P)
KIT T670I/V559D: Mast/stem cell growth factor receptor Kit (KIT, Homo sapiens, UniProt P10721, T670I/V559D)
KIT: Mast/stem cell growth factor receptor Kit (KIT, Homo sapiens, UniProt P10721)
KIT V559D/V654A: Mast/stem cell growth factor receptor Kit (KIT, Homo sapiens, UniProt P10721, V559D/V654A)
KIT V559D: Mast/stem cell growth factor receptor Kit (KIT, Homo sapiens, UniProt P10721, V559D)
KIT A829P: Mast/stem cell growth factor receptor Kit (KIT, Homo sapiens, UniProt P10721, A829P)

COc1cnc(Nc2cccc(S(N)(=O)=O)c2)nc1N1CCN(c2ccccc2)CC1  remaining binding (KIT autoinhibited; binding, competition with immobilised ligand; 1 µM): 90%
C[C@@H](c1ccc(-n2cnc3c(N)ncnc32)cc1)N1CCc2nn(C)c(Cc3ccccc3)c2C1=O  remaining binding (KIT D816H; binding, competition with immobilised ligand; 0.1 µM): 64%
O=C(NCC1CCOCC1)c1n[nH]cc1NC(=O)c1c(F)cccc1F  remaining binding (KIT D816H; binding, competition with immobilised ligand; 1 µM): 69%
C[C@@H]1CCN(c2nccc(-c3cnn4ncccc34)n2)C1  remaining binding (KIT L576P; binding; 1 µM): 100%
CC(C)(O)c1cncc(-c2nc3ccc(F)cc3n2C2CC2)c1  remaining binding (KIT D816H; cell-free assay, competition with immobilised ligand; 1 µM): 100%
CCN1CCN(Cc2ccc(C(=O)Nc3ccc(C)c(Oc4ccc5c(c4)CC(=O)N5)c3)cc2C(F)(F)F)CC1  remaining binding (KIT T670I/V559D; binding, competition with immobilised ligand; 1 µM): 58%
O=C(NCCCN1CCOCC1)c1ccc(Nc2ncc(Cl)c(-c3ccc(Cl)s3)n2)cc1  remaining binding (KIT D816H; binding, competition with immobilised ligand; 1 µM): 22%
COc1cnc(Nc2cccc(S(N)(=O)=O)c2)nc1N1CCN(c2ccccc2)C(=O)C1  remaining binding (KIT; binding, competition with immobilised ligand; 1 µM): 98%
COc1ccnn2ncc(-c3ccnc(N(C)C)n3)c12  remaining binding (KIT; binding; 1 µM): 100%
O=c1nc(-c2ccccn2)sc2ccccc12  remaining binding (KIT V559D/V654A; binding, competition with immobilised ligand; 1 µM): 100%
c1cncc(-c2cccc(Nc3nccc(NC4CCCCC4)n3)c2)c1  remaining binding (KIT V559D/V654A; binding, competition with immobilised ligand; 10 µM): 43%
C=CC(=O)N1CCC(C(=O)NCC(=O)N2CCN(c3nc(-c4cnc(N)nc4C(F)F)nc(N4CCOCC4)n3)CC2)CC1  remaining binding (KIT autoinhibited; binding, competition with immobilised ligand; 1 µM): 35%
CN(C)c1nccc(-c2cnn3ncccc23)n1  remaining binding (Mast/stem cell growth factor receptor Kit (KIT, Homo sapiens, UniProt P10721, D816V); binding; 1 µM): 60%
O=C(Nc1c[nH]nc1C(=O)NC1CCNCC1)c1cc(F)cc(F)c1  remaining binding (KIT D816H; binding, competition with immobilised ligand; 1 µM): 100%
O=C(NS(=O)(=O)c1ccc(NCC2CCOCC2)c([N+](=O)[O-])c1)c1ccc(N2CCN(Cc3ccc(C(F)(F)F)cc3-c3ccc(Cl)cc3)CC2)cc1Oc1cnc2[nH]ccc2c1  remaining binding (KIT V559D; cell-free assay, competition with immobilised ligand; 1 µM): 100%
O=C(c1ccc(Nc2ncc(Cl)c(-c3cc4ccccc4s3)n2)cc1)N1CCC(N2CCCC2)CC1  remaining binding (KIT A829P; binding, competition with immobilised ligand; 1 µM): 19%
CNC(=O)[C@@H]1CC[C@@H](n2c(-c3ccc4cnccc4c3)nc3ccc(C(=O)NCc4cccc(C(N)=O)c4)cc32)C1  remaining binding (KIT L576P; binding, competition with immobilised ligand; 1 µM): 99%
O=C(c1ccc(Nc2nccc(-c3cc4ccccc4s3)n2)cc1)N1CCC(N2CCCC2)CC1  remaining binding (KIT; binding, competition with immobilised ligand; 1 µM): 53%
CN1CCN(c2ccc(Nc3nccc(-c4ccccc4)n3)cc2C(F)(F)F)CC1  remaining binding (KIT V559D; binding; 10 µM): 0.05%
Cc1cc(NC(=O)c2cccc(S(F)(F)(F)(F)F)c2)cc(-n2ccn3nc(-c4cccnc4)cc23)c1  remaining binding (KIT; cell-free assay, competition with immobilised ligand; 1 µM): 89.5%
O=C(c1ccc(Nc2ncc(Cl)c(-c3ccc(Cl)s3)n2)cc1)N1CCC(N2CCCC2)CC1  remaining binding (KIT L576P; binding, competition with immobilised ligand; 1 µM): 1.4%
CN(C)c1ncc(F)c(-c2cnn3ncccc23)n1  remaining binding (KIT T670I/V559D; binding; 1 µM): 100%
CN1CCN(c2ccc(Nc3nccc(-c4cccc([N+](=O)[O-])c4)n3)cc2C(F)(F)F)CC1  remaining binding (KIT V559D; binding; 10 µM): 0%
Cc1cnc(Nc2ccc(C(=O)N3CCC(N4CCCC4)CC3)cc2)nc1-c1cc2ccccc2s1  remaining binding (KIT V559D/V654A; binding, competition with immobilised ligand; 1 µM): 29%
F[C@@H]1CCN(c2nccc(-c3cnn4ncccc34)n2)C1  remaining binding (KIT autoinhibited; binding; 1 µM): 100%
Cc1nc(C2CCN(C(=O)c3ccc(OC(F)(F)F)cc3N)CC2)c2ncc(N3CCN(C)CC3)cc2n1  remaining binding (KIT L576P; cell-free assay, competition with immobilised ligand; 1 µM): 87%
Nc1ncc2c(n1)-c1c([nH]c3ccc(C#CC4CC4)cc13)CCCC2  remaining binding (KIT A829P; binding, competition with immobilised ligand; 1 µM): 72%
N[C@@H]1CCN(c2nccc(-c3cnn4ncccc34)n2)C1  remaining binding (KIT D816H; binding; 1 µM): 100%
O=C(NCCCN1CCOCC1)c1ccc(Nc2nccc(-c3cc4ccccc4s3)n2)cc1  remaining binding (KIT; binding, competition with immobilised ligand; 1 µM): 63%
COc1ccc2cc(OCC3(C(=O)O)CN(C(=O)c4ccc(F)cc4)C3)ccc2c1  remaining binding (KIT L576P; cell-free assay, competition with immobilised ligand; 1 µM): 100%
Cc1cnn2ncc(-c3ccnc(N(C)C)n3)c2c1  remaining binding (KIT; binding; 1 µM): 100%
CS(=O)(=O)N1CCCC(NC(=O)[C@H](CCC2CCCCC2)NC(=O)c2ccc(CNc3ncnc4c3nnn4-c3ccccc3)cc2)C1 (some centres unmarked)  remaining binding (KIT T670I/V559D; cell-free assay, competition with immobilised ligand; 0.1 µM): 100%
CN(c1nccc(-c2cnn3ncccc23)n1)C1CC1  remaining binding (KIT A829P; binding; 1 µM): 88%
O=C(O)[C@@H]1[C@@H](Cn2nnc3ccccc3c2=O)CC[C@H]1C(=O)c1ccc(OCCC2CCOCC2)cc1  remaining binding (KIT D816H; cell-free assay, competition with immobilised ligand; 1 µM): 68%
COc1ncc2cc3ccccc3nc2c1C#N  remaining binding (KIT autoinhibited; cell-free assay, competition with immobilised ligand; 5 µM): 98%
